Calls of active or inactive are those of the source. The calls are words filed in the database; no cut-off is given here.
Assays:
[1] = test system: OVCAR-5; test: Antitumor activity against human OVCAR5 cells implanted in mouse dosed qd for 4 days by formazan dye-based hollow fiber assay; format: functional, organism-based
Summary of the method: (§1)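 Cells grown inside polyvinylidene fluoride hollow fibers; each line implanted into both intraperitoneal and subcutaneous compartments in mice. Compound given ip at two doses on a QD x 4 schedule. Fibers then recovered and viable cell mass measured by formazan dye conversion. Scored 2 per dose giving ≥50% reduction in viable cell mass (%T/C 50).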

[2] = test system: OVCAR-8; test: Cytotoxicity against human OVCAR8 cells after 48 hrs by SRB assay; format: functional; settings: OVCAR-8, 48 h
Summary of the method: (§2)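 NCI five-dose screen on the ~60-line human tumor panel. Cells grown in RPMI-1640 with 5% fetal calf serum and 2 mM L-glutamine, seeded at line-dependent density and preincubated 24 h. Compound added from DMSO at 10-fold dilutions from 10^-4 to 10^-8 M, continuous exposure 48 h. Growth read by sulforhodamine B protein stain. GI50, TGI and LC50 derived per line.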

[3] = test system: HOP-62; test: Cytotoxicity against human HOP62 cells after 48 hrs by SRB assay; format: functional; settings: HOP-62, 48 h
Summary of the method: (§3)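 NCI ~60-line panel in RPMI-1640 with 5% fetal calf serum and 2 mM L-glutamine, pre-incubated 24 h. Compound in DMSO tested at five 10-fold concentrations (10^-4 to 10^-8 M) with 48 h continuous exposure. Growth measured by sulforhodamine B protein assay. GI50 (50% net growth inhibition), TGI (total inhibition) and LC50 (50% net cell death) derived from dose-response.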

[4] = test system: SW-620; test: Cytotoxicity against human SW620 cells after 48 hrs by SRB assay; format: functional; settings: SW-620, 48 h
Summary of the method: (§4)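 NCI 60-cell-line five-dose screen. Cells were grown in 1640 medium with 5% fetal calf serum and 2 mM L-glutamine, with inoculum density set by cell line, and pre-incubated 24 h. Compound in DMSO was added at 10^-4 to 10^-8 M (10-fold steps) with 48 h continuous exposure. Growth was read by SRB protein assay, and GI50, TGI and LC50 were derived from dose-response.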

[5] = test system: SW-620; test: Cytotoxicity against human SW620 cells assessed as cell growth at 10 uM after 48 hrs by SRB assay; format: functional; settings: SW-620, 48 h, read-out: Activity
Summary of the method: (§5)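 NCI primary one-dose screen at 10^-5 M against the full panel of about 60 human tumour cell lines, run to the NCI Drug Evaluation Branch protocol.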

[6] = test system: A549; test: Cytotoxicity against human A549/ATCC cells assessed as cell growth at 10 uM after 48 hrs by SRB assay; format: functional; settings: A549, 48 h, read-out: Activity
Summary of the method: (§6)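 NCI primary single-dose screen at 10^-5 M against the ~60 human tumour cell line panel. Cells grown in RPMI-1640 with 5% fetal calf serum and 2 mM L-glutamine and pre-incubated 24 h before compound addition. Compound added from DMSO solution with 48 h exposure. Growth read by sulforhodamine B protein staining.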

[7] = test system: U-251; test: Cytotoxicity against human U251 cells assessed as cell growth at 10 uM after 48 hrs by SRB assay; format: functional; settings: U-251, 48 h, read-out: Activity; summary of the method: as §5
[8] = test system: OVCAR-3; test: Cytotoxicity against human OVCAR3 cells after 48 hrs by SRB assay; format: functional; settings: OVCAR-3, 48 h; summary of the method: as §2
[9] = test system: HL-60(TB); test: Cytotoxicity against human HL-60(TB) cells assessed as cell growth at 10 uM after 48 hrs by SRB assay; format: functional; settings: HL-60, 48 h, read-out: Activity
Summary of the method: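 NCI primary one-dose screen at 10^-5 M against about 60 human tumor cell lines. Cells pre-incubated 24 h, then compound in DMSO added for 48 h. Cell growth read by sulforhodamine B protein assay.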

[10] = test system: SK-OV-3; test: Cytotoxicity against human SKOV3 cells assessed as cell growth at 10 uM after 48 hrs by SRB assay; format: functional; settings: SK-OV-3, 48 h, read-out: Activity; summary of the method: as §5
[11] = test system: DU-145; test: Cytotoxicity against human DU145 cells after 48 hrs by SRB assay; format: functional; settings: DU-145, 48 h; summary of the method: as §3
[12] = test system: HCT-15; test: Cytotoxicity against human HCT15 cells after 48 hrs by SRB assay; format: functional; settings: HCT-15, 48 h; summary of the method: as §3
[13] = test system: SW-620; test: Antitumor activity against human SW620 cells implanted in mouse dosed qd for 4 days by formazan dye-based hollow fiber assay; format: functional, organism-based; summary of the method: as §1
[14] = test system: BT-549; test: Cytotoxicity against human BT549 cells after 48 hrs by SRB assay; format: functional; settings: BT-549, 48 h; summary of the method: as §3
[15] = test system: K562; test: Cytotoxicity against human K562 cells assessed as cell growth at 10 uM after 48 hrs by SRB assay; format: functional; settings: K562, 48 h, read-out: Activity; summary of the method: as §6
[16] = test system: SK-MEL-28; test: Cytotoxicity against human SK-MEL-28 cells after 48 hrs by SRB assay; format: functional; settings: SK-MEL-28, 48 h; summary of the method: as §4
[17] = test system: NCI-H460; test: Cytotoxicity against human NCI-H460 cells assessed as cell growth at 10 uM after 48 hrs by SRB assay; format: functional; settings: NCI-H460, 48 h, read-out: Activity
Summary of the method: (§7)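 NCI primary single-dose screen at 10^-5 M against the full panel of about 60 human tumor cell lines. Cells were in RPMI-1640 with 5% fetal calf serum and 2 mM L-glutamine and preincubated 24 h. Compound was given in DMSO with 48 h exposure. Growth was estimated by sulforhodamine B protein assay.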

[18] = test system: KM12; test: Cytotoxicity against human KM12 cells after 48 hrs by SRB assay; format: functional; settings: KM12, 48 h; summary of the method: as §2
[19] = test system: U-251; test: Antitumor activity against human U251 cells implanted in mouse dosed qd for 4 days by formazan dye-based hollow fiber assay; format: functional, organism-based; summary of the method: as §1
[20] = test system: OVCAR-3; test: Cytotoxicity against human OVCAR3 cells assessed as cell growth at 10 uM after 48 hrs by SRB assay; format: functional; settings: OVCAR-3, 48 h, read-out: Activity; summary of the method: as §7
[21] = test system: UO-31; test: Cytotoxicity against human UO31 cells assessed as cell growth at 10 uM after 48 hrs by SRB assay; format: functional; settings: UO-31, 48 h, read-out: Activity; summary of the method: as §5
[22] = test system: MCF7; test: Cytotoxicity against human MCF7 cells after 48 hrs by SRB assay; format: functional; settings: MCF7, 48 h; summary of the method: as §2
[23] = test system: U-251; test: Cytotoxicity against human U251 cells after 48 hrs by SRB assay; format: functional; settings: U-251, 48 h; summary of the method: as §4

## CCc1ccc(-c2ccc(=O)n(-c3ccc(S(N)(=O)=O)cc3)n2)cc1
[1]
  Activity: inactive
[2]
  LC50: > 100 µM
[2]; read-out: GI50
  GI50: 11 µM
[2]; read-out: pGI50 (converted)
  GI50: 11 µM
[2]; read-out: pTGI
  TGI: > 100 µM
[3]
  LC50: 70.8 µM
[3]; read-out: GI50
  GI50: 2.48 µM
[3]; read-out: pGI50 (converted)
  GI50: 2.45 µM
[3]; read-out: pTGI (converted)
  TGI: 22.4 µM
[4]
  LC50: > 100 µM
[4]; read-out: GI50
  GI50: 0.454 µM
[4]; read-out: pGI50 (converted)
  GI50: 0.457 µM
[4]; read-out: pTGI
  TGI: > 100 µM
[5]
  growth at 10 µM: 35%
[6]
  growth at 10 µM: 18%
[7]
  growth at 10 µM: 35%
[8]
  LC50: > 100 µM
[8]; read-out: GI50
  GI50: 0.429 µM
[8]; read-out: pGI50 (converted)
  GI50: 0.427 µM
[8]; read-out: pTGI
  TGI: > 100 µM
[9]
  growth at 10 µM: -4.27%
[10]
  growth at 10 µM: 49.5%
[11]
  LC50: > 100 µM
[11]; read-out: GI50
  GI50: 13.8 µM
[11]; read-out: pGI50 (converted)
  GI50: 13.8 µM
[11]; read-out: pTGI
  TGI: > 100 µM
[12]
  LC50: > 100 µM
[12]; read-out: GI50
  GI50: 0.661 µM
[12]; read-out: pGI50 (converted)
  GI50: 0.661 µM
[12]; read-out: pTGI
  TGI: > 100 µM
[13]
  Activity: inactive
[14]
  LC50: 85.1 µM
[14]; read-out: GI50
  GI50: 0.756 µM
[14]; read-out: pGI50 (converted)
  GI50: 0.759 µM
[14]; read-out: pTGI (converted)
  TGI: 17.8 µM
[15]
  growth at 10 µM: 11%
[16]
  LC50: > 100 µM
[16]; read-out: GI50
  GI50: 1.37 µM
[16]; read-out: pGI50 (converted)
  GI50: 1.38 µM
[16]; read-out: pTGI
  TGI: > 100 µM
[17]
  growth at 10 µM: 12.6%
[18]
  LC50 (50% lethal concentration): > 100 µM
[18]; read-out: GI50
  GI50: 0.486 µM
[18]; read-out: pGI50 (converted)
  GI50: 0.49 µM
[18]; read-out: pTGI
  TGI: > 100 µM
[19]
  Activity: inactive
[20]
  growth at 10 µM: -56.8%
[21]
  growth at 10 µM: 38.4%
[22]
  LC50: > 100 µM
[22]; read-out: GI50
  GI50: 0.615 µM
[22]; read-out: pGI50 (converted)
  GI50: 0.617 µM
[22]; read-out: pTGI (converted)
  TGI: 19.1 µM
[23]
  LC50: > 100 µM
[23]; read-out: GI50
  GI50: 1.58 µM
[23]; read-out: pGI50 (converted)
  GI50: 1.58 µM
[23]; read-out: pTGI (converted)
  TGI: 24 µM
